Source: ChEMBL document CHEMBL4706568, “Some thermodynamic effects of varying nonpolar surfaces in protein-ligand interactions” (Eur J Med Chem, 2020)
Square brackets hold non-standard residues; d marks the D form. Peptide text beside a SMILES is read from it. * marks the point of attachment. pY = N[C@@H](Cc1ccc(OP(=O)(O)O)cc1)C(=O)O; NHPhenethyl = c1ccc(CCN*)cc1; Ac6c = NC1(C(=O)O)CCCCC1; NHBn = c1ccc(CN*)cc1

Experiments:
[1] = biological target: Growth factor receptor-bound protein 2 (Homo sapiens) (UniProt P62993); assay: Binding affinity to Grb2-SH2 domain (53 to 163 residues) (unknown origin) expressed in Escherichia coli assessed as change in gibbs free energy by ITC analysis
Summary of the method: (§1)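 Grb2 SH2 residues 53–163 expressed in E. coli SG13009 (IPTG induction), purified by phosphotyrosine affinity, Q-Sepharose and size exclusion to isolate monomer. Protein diluted to 65–85 μM, ligand ~1 mM, both in 50 mM HEPES, 150 mM NaCl, pH 7.50. VP-ITC at 25 °C, ~35 injections of 7–9 μL ligand, buffer heats subtracted, n normalized to 1.00; ≥3 runs averaged.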

[2] = biological target: Growth factor receptor-bound protein 2 (Homo sapiens) (UniProt P62993); assay: Binding affinity to Grb2-SH2 domain (53 to 163 residues) (unknown origin) expressed in Escherichia coli assessed as change in entropy by ITC analysis; summary of the method: as §1
[3] = biological target: Growth factor receptor-bound protein 2 (Homo sapiens) (UniProt P62993); assay: Binding affinity to Grb2-SH2 domain (53 to 163 residues) (unknown origin) expressed in Escherichia coli assessed as change in enthalpy by ITC analysis; summary of the method: as §1
[4] = biological target: Growth factor receptor-bound protein 2 (Homo sapiens) (UniProt P62993); assay: Binding affinity to Grb2-SH2 domain (53 to 163 residues) (unknown origin) expressed in Escherichia coli assessed as association constant by ITC analysis; summary of the method: as §1

Row | deltaG [1] | -TdeltaS [2] | deltaH [3] | Ka [4] | Compound
1 | -9.6 kcal/mol | -2.1 kcal/mol | -7.5 kcal/mol | 1.2 10^7/M | CC(=O)N[C@@H](Cc1ccc(OP(=O)(O)O)cc1)C(=O)NC1(C(=O)N[C@@H](CC(N)=O)C(=O)NCc2ccccc2)CCCCC1 (Ac-[pY]-[Ac6c]-Asn-NHBn)
2 | -10.2 kcal/mol | -2.3 kcal/mol | -7.9 kcal/mol | 2.8 10^7/M | CC(=O)N[C@@H](Cc1ccc(OP(=O)(O)O)cc1)C(=O)NC1(C(=O)N[C@@H](CC(N)=O)C(=O)NCCCCCc2ccccc2)CCCCC1
3 | -10.5 kcal/mol | -1.4 kcal/mol | -9.1 kcal/mol | 5 10^7/M | COc1ccc(CCCNC(=O)[C@H](CC(N)=O)NC(=O)C2(NC(=O)[C@H](Cc3ccc(OP(=O)(O)O)cc3)NC(C)=O)CCCCC2)cc1
4 | -9.8 kcal/mol | -2 kcal/mol | -7.8 kcal/mol | 1.7 10^7/M | CC(=O)N[C@@H](Cc1ccc(OP(=O)(O)O)cc1)C(=O)NC1(C(=O)N[C@@H](CC(N)=O)C(=O)NCCCCC(C)C)CCCCC1
5 | -10.1 kcal/mol | -1 kcal/mol | -9.1 kcal/mol | 2.7 10^7/M | CC(=O)N[C@@H](Cc1ccc(OP(=O)(O)O)cc1)C(=O)NC1(C(=O)N[C@@H](CC(N)=O)C(=O)NCCCn2ccc3ccccc32)CCCCC1
6 | -9.8 kcal/mol | -2.1 kcal/mol | -7.7 kcal/mol | 1.5 10^7/M | CC(=O)N[C@@H](Cc1ccc(OP(=O)(O)O)cc1)C(=O)NC1(C(=O)N[C@@H](CC(N)=O)C(=O)NCCc2ccccc2)CCCCC1 (Ac-[pY]-[Ac6c]-Asn-NHPhenethyl)
7 | -9.3 kcal/mol | -0.8 kcal/mol | -8.5 kcal/mol | 0.7 10^7/M | CC(=O)N[C@@H](Cc1ccc(OP(=O)(O)O)cc1)C(=O)NC1(C(=O)N[C@@H](CC(N)=O)C(N)=O)CCCCC1 (Ac-[pY]-[Ac6c]-Asn-NH2)
8 | -10.3 kcal/mol | -1.7 kcal/mol | -8.6 kcal/mol | 4 10^7/M | CC(=O)N[C@@H](Cc1ccc(OP(=O)(O)O)cc1)C(=O)NC1(C(=O)N[C@@H](CC(N)=O)C(=O)NCCCc2ccc(C)cc2)CCCCC1
9 | -10.4 kcal/mol | -0.2 kcal/mol | -10.2 kcal/mol | 4.9 10^7/M | CC(=O)N[C@@H](Cc1ccc(OP(=O)(O)O)cc1)C(=O)NC1(C(=O)N[C@@H](CC(N)=O)C(=O)NCCCc2cn(C)c3ccccc23)CCCCC1
10 | -10.3 kcal/mol | -1.2 kcal/mol | -9.1 kcal/mol | 3.5 10^7/M | CC(=O)N[C@@H](Cc1ccc(OP(=O)(O)O)cc1)C(=O)NC1(C(=O)N[C@@H](CC(N)=O)C(=O)NCCCc2c[nH]c3ccccc23)CCCCC1
11 | -10.1 kcal/mol | -2 kcal/mol | -8.1 kcal/mol | 2.4 10^7/M | CC(=O)N[C@@H](Cc1ccc(OP(=O)(O)O)cc1)C(=O)NC1(C(=O)N[C@@H](CC(N)=O)C(=O)NCCc2cn(C)c3ccccc23)CCCCC1
12 | -9.8 kcal/mol | -2.1 kcal/mol | -7.7 kcal/mol | 1.5 10^7/M | CC(=O)N[C@@H](Cc1ccc(OP(=O)(O)O)cc1)C(=O)NC1(C(=O)N[C@@H](CC(N)=O)C(=O)NCCCCc2ccccc2)CCCCC1
13 | -9.9 kcal/mol | -1.9 kcal/mol | -8 kcal/mol | 1.9 10^7/M | CC(=O)N[C@@H](Cc1ccc(OP(=O)(O)O)cc1)C(=O)NC1(C(=O)N[C@@H](CC(N)=O)C(=O)NCCCC2CCCCC2)CCCCC1
14 | -10.5 kcal/mol | -1.4 kcal/mol | -9.1 kcal/mol | 4.7 10^7/M | CC(=O)N[C@@H](Cc1ccc(OP(=O)(O)O)cc1)C(=O)NC1(C(=O)N[C@@H](CC(N)=O)C(=O)NCCCc2ccc(Cl)cc2)CCCCC1
15 | -10.1 kcal/mol | -1.3 kcal/mol | -8.8 kcal/mol | 2.6 10^7/M | CC(=O)N[C@@H](Cc1ccc(OP(=O)(O)O)cc1)C(=O)NC1(C(=O)N[C@@H](CC(N)=O)C(=O)NCCCc2ccccc2)CCCCC1
16 | -9.5 kcal/mol | -2.8 kcal/mol | -6.7 kcal/mol | 1.1 10^7/M | CC(=O)N[C@@H](Cc1ccc(OP(=O)(O)O)cc1)C(=O)NC1(C(=O)N[C@@H](CC(N)=O)C(=O)NCc2cn(C)c3ccccc23)CCCCC1
17 | -9.8 kcal/mol | -1.9 kcal/mol | -7.9 kcal/mol | 1.6 10^7/M | CC(=O)N[C@@H](Cc1ccc(OP(=O)(O)O)cc1)C(=O)NC1(C(=O)N[C@@H](CC(N)=O)C(=O)NCCCC(C)C)CCCCC1
18 | -10.6 kcal/mol | -1 kcal/mol | -9.6 kcal/mol | 6 10^7/M | CC(=O)N[C@@H](Cc1ccc(OP(=O)(O)O)cc1)C(=O)NC1(C(=O)N[C@@H](CC(N)=O)C(=O)NCCCc2cccc3ccccc23)CCCCC1
